Measurements collected from several papers.
Compare with care: the assays were run in different laboratories.
Target: Serine/threonine-protein kinase 24 (STK24, Homo sapiens, UniProt Q9Y6E0)

Compound | effect on | method | concentration | remaining binding [%]
COc1cnc(Nc2cccc(S(N)(=O)=O)c2)nc1N1CCN(c2ccccc2)CC1 | binding | competition with immobilised ligand | 1 µM | 82
O=C(NCC1CCOCC1)c1n[nH]cc1NC(=O)c1c(F)cccc1F | binding | competition with immobilised ligand | 1 µM | 89
CN(CCCC(F)(F)F)c1nccc(-c2cnn3ncccc23)n1 | binding |  | 1 µM | 100
Cc1nc(Cc2cccc(C(F)(F)F)c2)sc1-c1ccc(C(N)=O)nc1 | cell-free assay | competition with immobilised ligand | 1 µM | 100
CC1CCCN1c1nccc(-c2cnn3ncccc23)n1 (stereo not shown) | binding |  | 1 µM | 100
c1cncc(-c2cccc(Nc3nccc(NC4CCCCC4)n3)c2)c1 | binding | competition with immobilised ligand | 10 µM | 93
O=C(c1ccc(Nc2ncc(Cl)c(-c3cc4ccccc4s3)n2)cc1)N1CCC(N2CCCC2)CC1 | binding | competition with immobilised ligand | 1 µM | 92
C[C@H](c1cccc(C#N)c1)n1cc(Cl)cc(C(N)=O)c1=N | cell-free assay | competition with immobilised ligand | 1 µM | 89
c1cnn2ncc(-c3ccnc(N4CCC45COC5)n3)c2c1 | binding |  | 1 µM | 74
O=C(c1ccc(Nc2ncc(Cl)c(-c3ccc(Cl)s3)n2)cc1)N1CCC(N2CCCC2)CC1 | binding | competition with immobilised ligand | 1 µM | 44
FC(F)(F)c1ccc2c(c1)nc(-c1cccnc1)n2C1CC1 | cell-free assay | competition with immobilised ligand | 1 µM | 100
CN(C)c1nccc(-c2cnn3ncccc23)n1 | binding |  | 1 µM | 100
COc1ncc2cc3ccccc3nc2c1C#N | cell-free assay | competition with immobilised ligand | 5 µM | 97
CN(C(=O)c1ccccc1)c1cc(N(C)c2ccc3c(c2)CCc2ccc(C(=O)NCCN4CCOCC4)cc2C3=O)ccc1F | cell-free assay | competition with immobilised ligand | 1 µM | 100
N[C@H]1CCN(c2nccc(-c3cnn4ncccc34)n2)C1 | binding |  | 1 µM | 83
O=C(NCc1ncc(C(F)(F)F)cc1Cl)c1ccc2c(c1)C1(CCS(=O)(=O)CC1)[C@@H](C1CC1)N2S(=O)(=O)c1ccc(F)cc1 | cell-free assay | competition with immobilised ligand | 1 µM | 100
F[C@@H]1CCN(c2nccc(-c3cnn4ncccc34)n2)C1 | binding |  | 1 µM | 93
Cn1nc(C(=O)NCc2ccc(C(=O)O)cc2)cc1-c1ccc2[nH]ccc2c1 | cell-free assay | competition with immobilised ligand | 0.1 µM | 97
Cc1cnc(Nc2ccc(C(=O)N3CCC(N4CCCC4)CC3)cc2)nc1-c1cc2ccccc2s1 | binding | competition with immobilised ligand | 1 µM | 84
